Test results from ChEMBL document CHEMBL4689842, “EUbOPEN Chemogenomics Library wave 1” (2021).
Values joined by “and” are separate entries in the source; they are usually repeats but may differ in a detail not shown here. Equal entries are not always repeated.

Test system: Fibroblast
Test: Multiplex assay against human fibroblast
Type: toxicity, cell-based
How it was run: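 With compound added, live cells were imaged on a CQ1 microscope at 37°C and 5% CO2; staining with Hoechst33342, BioTracker Green Microtubule Cytoskeleton Dye, MitoTracker Red and Annexin V Alexa Fluor 680 had been done at seeding. The CellPathfinder machine-learning gating scheme split cells into Hoechst high-intensity objects or normal cells, normal cells into healthy, pyknosed or fragmented nuclei, and pyknosed cells into mitotic or apoptotic. The tubulin, mitochondrial-mass and membrane-permeability phenotypes are per cents of healthy-nucleus cells.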

[1] = 12 h, 1 µM, compound concentration 1 uM, replicate 1
[2] = 12 h, 1 µM, compound concentration 1 uM, replicate 2
[3] = 24 h, 1 µM, compound concentration 1 uM, replicate 1
[4] = 24 h, 1 µM, compound concentration 1 uM, replicate 2
[5] = 12 h, 10 µM, compound concentration 10 uM, replicate 1
[6] = 12 h, 10 µM, compound concentration 10 uM, replicate 2
[7] = 24 h, 10 µM, compound concentration 10 uM, replicate 1
[8] = 24 h, 10 µM, compound concentration 10 uM, replicate 2
[9] = 48 h, 1 µM, compound concentration 1 uM, replicate 1
[10] = 48 h, 1 µM, compound concentration 1 uM, replicate 2
[11] = 48 h, 10 µM, compound concentration 10 uM, replicate 1
[12] = 48 h, 10 µM, compound concentration 10 uM, replicate 2

## CN1CCN(Cc2cc(NC(=O)c3ccc4c(c3)CN(c3ccccc3)CC4)cc(C(F)(F)F)c2)CC1
[1]
  Population Apoptotic (%): 72% and 64%
  Population Fragmented Nuclei (%): 42% and 27%
  Population Healthy Nuclei (%): 43% and 53%
  Population Hoechst High Intensity Objects (%): 27% and 18%
  Population Membrane Permeable-Phenotype (%): 4% and 12%
  Population Mitochondria Different-Phenotype (%): 6% and 7%
  Population Mitotic Cells (%): 27% and 35%
  Population Normal (%): 72% and 81%
  Population Pyknosed Nuclei (%): 14% and 19%
  Population Tubulin-Different-Phenotype (%): 30% and 14%
  Total Cell Count: 315 and 180
[2]
  Population Apoptotic (%): 75% and 40%
  Population Fragmented Nuclei (%): 55% and 53%
  Population Healthy Nuclei (%): 37% and 39%
  Population Hoechst High Intensity Objects (%): 36% and 35%
  Population Mitochondria Different-Phenotype (%): 13% and 31%
  Population Mitotic Cells (%): 25% and 60%
  Population Normal (%): 63% and 64%
  Population Pyknosed Nuclei (%): 6%
  Total Cell Count: 92 and 114
[3]
  Population Apoptotic (%): 74% and 57%
  Population Fragmented Nuclei (%): 33% and 27%
  Population Healthy Nuclei (%): 52% and 58%
  Population Hoechst High Intensity Objects (%): 41% and 15%
  Population Membrane Permeable-Phenotype (%): 6% and 4%
  Population Mitochondria Different-Phenotype (%): 25% and 10%
  Population Mitotic Cells (%): 25% and 42%
  Population Normal (%): 58% and 84%
  Population Pyknosed Nuclei (%): 14% and 13%
  Total Cell Count: 365 and 178
[4]
  Population Apoptotic (%): 100% and 40%
  Population Fragmented Nuclei (%): 57% and 61%
  Population Healthy Nuclei (%): 33% and 32%
  Population Hoechst High Intensity Objects (%): 39% and 37%
  Population Membrane Permeable-Phenotype (%): 21% and 12%
  Population Mitochondria Different-Phenotype (%): 15% and 16%
  Population Normal (%): 60% and 62%
  Population Pyknosed Nuclei (%): 8% and 6%
  Population Tubulin-Different-Phenotype (%): 21% and 48%
  Total Cell Count: 93 and 124

## CCC1=C[C@@H]2C[N@](C1)Cc1c([nH]c3ccccc13)[C@@](C(=O)OC)(c1cc3c(cc1OC)N(C)[C@H]1[C@@](O)(C(=O)OC)[C@H](OC(C)=O)[C@]4(CC)C=CCN5CC[C@]31[C@@H]54)C2.O=C(O)C(O)C(O)C(=O)O.O=C(O)C(O)C(O)C(=O)O [VINORELBINE TARTRATE]
[1]
  Population Apoptotic (%): 63% and 65%
  Population Fragmented Nuclei (%): 27% and 51%
  Population Healthy Nuclei (%): 48% and 34%
  Population Hoechst High Intensity Objects (%): 16% and 26%
  Population Mitochondria Different-Phenotype (%): 14% and 9%
  Population Mitotic Cells (%): 36% and 34%
  Population Normal (%): 83% and 73%
  Population Pyknosed Nuclei (%): 23% and 14%
  Population Tubulin-Different-Phenotype (%): 8% and 4%
  Total Cell Count: 151 and 452
[2]
  Population Apoptotic (%): 100% and 80%
  Population Fragmented Nuclei (%): 79% and 75%
  Population Healthy Nuclei (%): 18% and 15%
  Population Hoechst High Intensity Objects (%): 44% and 38%
  Population Membrane Permeable-Phenotype (%): 22% and 0%
  Population Mitochondria Different-Phenotype (%): 0%
  Population Mitotic Cells (%): 0% and 20%
  Population Normal (%): 55% and 61%
  Total Cell Count: 86 and 94
[5]
  Population Apoptotic (%): 67% and 68%
  Population Fragmented Nuclei (%): 46% and 27%
  Population Healthy Nuclei (%): 39% and 50%
  Population Hoechst High Intensity Objects (%): 18%
  Population Membrane Permeable-Phenotype (%): 6% and 4%
  Population Mitochondria Different-Phenotype (%): 13% and 6%
  Population Mitotic Cells (%): 32% and 31%
  Population Normal (%): 81%
  Population Pyknosed Nuclei (%): 13% and 22%
  Population Tubulin-Different-Phenotype (%): 3%
  Total Cell Count: 353 and 227
[6]
  Population Apoptotic (%): 50% and 60%
  Population Fragmented Nuclei (%): 59% and 69%
  Population Healthy Nuclei (%): 31% and 24%
  Population Hoechst High Intensity Objects (%): 32% and 26%
  Population Membrane Permeable-Phenotype (%): 17% and 0%
  Population Mitochondria Different-Phenotype (%): 17% and 10%
  Population Mitotic Cells (%): 50% and 40%
  Population Normal (%): 67% and 73%
  Population Pyknosed Nuclei (%): 8% and 6%
  Population Tubulin-Different-Phenotype (%): 13% and 0%
  Total Cell Count: 107 and 111
[3]
  Population Apoptotic (%): 73% and 63%
  Population Fragmented Nuclei (%): 54% and 33%
  Population Healthy Nuclei (%): 31% and 50%
  Population Hoechst High Intensity Objects (%): 25% and 18%
  Population Mitochondria Different-Phenotype (%): 8% and 7%
  Population Mitotic Cells (%): 26% and 36%
  Population Normal (%): 74% and 81%
  Population Pyknosed Nuclei (%): 13% and 16%
  Population Tubulin-Different-Phenotype (%): 4% and 3%
[4]
  Population Fragmented Nuclei (%): 76% and 77%
  Population Healthy Nuclei (%): 20% and 15%
  Population Hoechst High Intensity Objects (%): 44% and 34%
  Population Mitochondria Different-Phenotype (%): 22% and 9%
  Population Mitotic Cells (%): 100% and 40%
  Population Normal (%): 55% and 65%
  Population Pyknosed Nuclei (%): 2% and 6%
  Population Tubulin-Different-Phenotype (%): 22% and 9%
  Total Cell Count: 77 and 110
[7]
  Population Apoptotic (%): 77% and 75%
  Population Fragmented Nuclei (%): 48% and 27%
  Population Healthy Nuclei (%): 35% and 54%
  Population Hoechst High Intensity Objects (%): 26% and 19%
  Population Membrane Permeable-Phenotype (%): 5% and 4%
  Population Mitochondria Different-Phenotype (%): 9% and 2%
  Population Mitotic Cells (%): 22% and 25%
  Population Normal (%): 73% and 80%
  Population Pyknosed Nuclei (%): 15% and 18%
  Population Tubulin-Different-Phenotype (%): 3% and 1%
  Total Cell Count: 394 and 248
[8]
  Population Fragmented Nuclei (%): 60% and 80%
  Population Healthy Nuclei (%): 31% and 17%
  Population Hoechst High Intensity Objects (%): 37% and 27%
  Population Membrane Permeable-Phenotype (%): 10% and 0%
  Population Mitochondria Different-Phenotype (%): 10% and 0%
  Population Normal (%): 62% and 72%
  Population Tubulin-Different-Phenotype (%): 0%
  Total Cell Count: 103 and 151

## CC(C)c1noc(N2CCC(COc3ccc(-c4ccc(S(C)(=O)=O)cc4)nc3)CC2)n1 [GSK-1292263]
[1]
  Population Apoptotic (%): 65%
  Population Fragmented Nuclei (%): 28%
  Population Healthy Nuclei (%): 45%
  Population Hoechst High Intensity Objects (%): 12%
  Population Membrane Permeable-Phenotype (%): 21%
  Population Mitochondria Different-Phenotype (%): 15%
  Population Mitotic Cells (%): 34%
  Population Normal (%): 87%
  Population Pyknosed Nuclei (%): 25%
  Population Tubulin-Different-Phenotype (%): 49%
  Total Cell Count: 128
[2]
  Population Apoptotic (%): 50%
  Population Fragmented Nuclei (%): 12%
  Population Healthy Nuclei (%): 85%
  Population Hoechst High Intensity Objects (%): 2%
  Population Membrane Permeable-Phenotype (%): 3%
  Population Mitochondria Different-Phenotype (%): 4%
  Population Mitotic Cells (%): 50%
  Population Normal (%): 97%
  Population Pyknosed Nuclei (%): 2%
  Population Tubulin-Different-Phenotype (%): 9%
  Total Cell Count: 89
[5]
  Population Apoptotic (%): 52%
  Population Fragmented Nuclei (%): 21%
  Population Healthy Nuclei (%): 45%
  Population Hoechst High Intensity Objects (%): 5%
  Population Membrane Permeable-Phenotype (%): 24%
  Population Mitochondria Different-Phenotype (%): 5%
  Population Mitotic Cells (%): 48%
  Population Normal (%): 94%
  Population Pyknosed Nuclei (%): 33%
  Population Tubulin-Different-Phenotype (%): 49%
  Total Cell Count: 160
[6]
  Population Apoptotic (%): 42%
  Population Fragmented Nuclei (%): 5%
  Population Healthy Nuclei (%): 83%
  Population Membrane Permeable-Phenotype (%): 3%
  Population Mitochondria Different-Phenotype (%): 10%
  Population Mitotic Cells (%): 57%
  Population Pyknosed Nuclei (%): 10%
  Population Tubulin-Different-Phenotype (%): 15%
  Total Cell Count: 76
[3]
  Population Apoptotic (%): 38%
  Population Fragmented Nuclei (%): 27%
  Population Healthy Nuclei (%): 39%
  Population Hoechst High Intensity Objects (%): 8%
  Population Membrane Permeable-Phenotype (%): 39%
  Population Mitochondria Different-Phenotype (%): 12%
  Population Mitotic Cells (%): 61%
  Population Normal (%): 91%
  Population Pyknosed Nuclei (%): 33%
  Population Tubulin-Different-Phenotype (%): 75%
  Total Cell Count: 112
[4]
  Population Apoptotic (%): 0%
  Population Fragmented Nuclei (%): 14%
  Population Healthy Nuclei (%): 83%
  Population Hoechst High Intensity Objects (%): 2%
  Population Membrane Permeable-Phenotype (%): 2%
  Population Mitochondria Different-Phenotype (%): 10%
  Population Mitotic Cells (%): 100%
  Population Normal (%): 97%
  Population Pyknosed Nuclei (%): 2%
  Population Tubulin-Different-Phenotype (%): 13%
  Total Cell Count: 103
[7]
  Population Apoptotic (%): 52%
  Population Fragmented Nuclei (%): 20%
  Population Healthy Nuclei (%): 45%
  Population Hoechst High Intensity Objects (%): 10%
  Population Membrane Permeable-Phenotype (%): 23%
  Population Mitochondria Different-Phenotype (%): 4%
  Population Mitotic Cells (%): 47%
  Population Normal (%): 89%
  Population Pyknosed Nuclei (%): 34%
  Population Tubulin-Different-Phenotype (%): 70%
  Total Cell Count: 178
[8]
  Population Apoptotic (%): 36%
  Population Fragmented Nuclei (%): 7%
  Population Healthy Nuclei (%): 79%
  Population Hoechst High Intensity Objects (%): 4%
  Population Membrane Permeable-Phenotype (%): 7%
  Population Mitochondria Different-Phenotype (%): 12%
  Population Mitotic Cells (%): 63%
  Population Normal (%): 95%
  Population Pyknosed Nuclei (%): 13%
  Population Tubulin-Different-Phenotype (%): 7%
  Total Cell Count: 91
[9]
  Population Apoptotic (%): 35%
  Population Fragmented Nuclei (%): 29%
  Population Healthy Nuclei (%): 54%
  Population Hoechst High Intensity Objects (%): 12%
  Population Membrane Permeable-Phenotype (%): 33%
  Population Mitochondria Different-Phenotype (%): 8%
  Population Mitotic Cells (%): 64%
  Population Normal (%): 88%
  Population Pyknosed Nuclei (%): 15%
  Population Tubulin-Different-Phenotype (%): 50%
  Total Cell Count: 100
[10]
  Population Apoptotic (%): 0%
  Population Fragmented Nuclei (%): 26%
  Population Healthy Nuclei (%): 73%
  Population Hoechst High Intensity Objects (%): 8%
  Population Membrane Permeable-Phenotype (%): 21%
  Population Mitochondria Different-Phenotype (%): 2%
  Population Mitotic Cells (%): 0%
  Population Normal (%): 91%
  Population Pyknosed Nuclei (%): 0%
  Population Tubulin-Different-Phenotype (%): 48%
  Total Cell Count: 70
[11]
  Population Apoptotic (%): 44%
  Population Fragmented Nuclei (%): 27%
  Population Healthy Nuclei (%): 54%
  Population Hoechst High Intensity Objects (%): 14%
  Population Membrane Permeable-Phenotype (%): 29%
  Population Mitochondria Different-Phenotype (%): 4%
  Population Mitotic Cells (%): 55%
  Population Normal (%): 85%
  Population Pyknosed Nuclei (%): 18%
  Population Tubulin-Different-Phenotype (%): 69%
  Total Cell Count: 184
[12]
  Population Apoptotic (%): 66%
  Population Fragmented Nuclei (%): 21%
  Population Healthy Nuclei (%): 74%
  Population Hoechst High Intensity Objects (%): 9%
  Population Membrane Permeable-Phenotype (%): 28%
  Population Mitochondria Different-Phenotype (%): 0%
  Population Mitotic Cells (%): 33%
  Population Normal (%): 90%
  Population Pyknosed Nuclei (%): 4%
  Population Tubulin-Different-Phenotype (%): 59%
  Total Cell Count: 77
